{"data": "Measured values pooled from the literature"}
{"Structure (SMILES)": "FC(F)(F)c1cc(Nc2ncnc3ccc(-c4cccc(N5CCOCC5)c4)cc23)ccc1Cl", "test system": "aqueous buffer", "conditions": "pH 7.4, 25 °C", "measurement": "thermodynamic solubility", "result": "< 0.7 µM"}
{"Structure (SMILES)": "N#Cc1ccc(C[C@H](Nc2c(Nc3ccc(Br)cc3)c(=O)c2=O)C(=O)N2CCc3ccccc32)cc1", "test system": "aqueous buffer", "conditions": "2 h, pH 7.4, 37 °C", "measurement": "kinetic solubility", "result": "9.2 µM"}
{"Structure (SMILES)": "CC[C@H](C)[C@H](NC(=O)[C@H](C)NC(=O)CNC(=O)[C@H](Cc1ccccc1)NC(=O)[C@H](CC(N)=O)NC(=O)[C@H](CC(N)=O)NC(=O)[C@H](CO)NC(=O)[C@H](CO)NC(=O)[C@H](Cc1c[nH]cn1)NC(=O)[C@@H](NC(=O)[C@H](CC(C)C)NC(=O)[C@H](Cc1ccccc1)NC(=O)[C@H](CC(N)=O)NC(=O)[C@H](C)NC(=O)[C@H](CC(C)C)NC(=O)[C@H](CCCNC(=N)N)NC(=O)[C@H](CCC(N)=O)NC(=O)[C@@H](NC(=O)[C@H](C)NC(=O)[C@@H]1CSSC[C@H](NC(=O)[C@@H](N)CCCCN)C(=O)N[C@@H](CC(N)=O)C(=O)N[C@@H]([C@@H](C)O)C(=O)N[C@@H](C)C(=O)N[C@@H]([C@@H](C)O)C(=O)N1)[C@@H](C)O)C(C)C)C(=O)N[C@@H](CC(C)C)C(=O)N[C@@H](CO)C(=O)N[C@@H](CO)C(=O)N[C@H](C(=O)N[C@@H](CC(N)=O)C(=O)N[C@H](C(=O)NCC(=O)N[C@@H](CO)C(=O)N[C@@H](CC(N)=O)C(=O)N[C@H](C(=O)N[C@@H](Cc1ccc(O)cc1)C(N)=O)[C@@H](C)O)C(C)C)[C@@H](C)O", "test system": "PBS", "conditions": "1 h, pH 7.4", "measurement": "thermodynamic solubility", "result": "37 µg/mL"}
{"Structure (SMILES)": "Clc1ccc(Nc2ncnc3ccc(-c4cccc(N5CCOCC5)c4)cc23)cc1", "test system": "aqueous buffer", "conditions": "pH 7.4, 25 °C", "measurement": "thermodynamic solubility", "result": "< 0.4 µM"}
{"Structure (SMILES)": "CO[C@H]1C[C@@H]2CC[C@@H](C)[C@@](O)(O2)C(=O)C(=O)N2CCCC[C@H]2C(=O)O[C@H]([C@H](C)C[C@@H]2CC[C@@H](O)[C@H](OC)C2)CC(=O)[C@H](C)/C=C(\\C)[C@@H](O)[C@@H](OC)C(=O)[C@H](C)C[C@H](C)/C=C/C=C/C=C/1C", "test system": "aqueous buffer", "conditions": "18 h, pH 7.4", "measurement": "thermodynamic solubility", "result": "6 µM"}
{"Structure (SMILES)": "O=C(N1CCCCC1)C12CC(c3ccccc3)(C1)C2", "test system": "PBS", "conditions": "2 h, pH 7.4, 25 °C", "measurement": "kinetic solubility", "result": "266 µM"}
{"Structure (SMILES)": "Cc1ccccc1CN1C(=O)C2=C(CCN(Cc3ccccc3)C2)N2CCN=C12", "test": "shake flask", "test system": "aqueous buffer", "conditions": "pH 6", "measurement": "solubility", "result": "260 µg/mL"}
{"Structure (SMILES)": "CNS(=O)(=O)c1ccc(Nc2ncc(C(F)(F)F)c([C@H]3CC[C@@](C)(O)CC3)n2)c(C)c1", "test system": "FaSSIF", "conditions": "2 h", "measurement": "solubility", "result": "128 µM"}
{"Structure (SMILES)": "N#Cc1ccc(C[C@H](Nc2nnc(-c3ccc(F)cc3)o2)C(=O)N2CCc3ccccc32)cc1", "test system": "aqueous buffer", "conditions": "2 h, pH 7.4, 37 °C", "measurement": "kinetic solubility", "result": "4.8 µM"}
{"Structure (SMILES)": "CCCCCCCCCCCCCCCC(=O)NCCOC(=O)C[C@@H](CN)CC(C)C", "test system": "water", "conditions": "12 h, 37 °C", "measurement": "thermodynamic solubility", "result": "3460 µg/mL"}
{"Structure (SMILES)": "Cc1ccc(-c2nnc(N[C@@H](Cc3ccc(C#N)cc3)C(=O)N3CCc4ccccc43)o2)cc1", "test system": "aqueous buffer", "conditions": "2 h, pH 7.4, 37 °C", "measurement": "kinetic solubility", "result": "5.4 µM"}
{"Structure (SMILES)": "CCCCCCCCCCCCCCCC(=O)NCCO", "test system": "water", "conditions": "12 h, 37 °C", "measurement": "thermodynamic solubility", "result": "< 16 µg/mL"}
{"Structure (SMILES)": "N#Cc1ccc(C[C@@H](Nc2c(Nc3ccc(F)cc3)c(=O)c2=O)C(=O)N2CCc3ccccc32)cc1", "test system": "aqueous buffer", "conditions": "2 h, pH 7.4, 37 °C", "measurement": "kinetic solubility", "result": "11.8 µM"}
{"Structure (SMILES)": "Fc1ccccc1Nc1nc(-c2ccncc2)nc2c1CNCC2", "test system": "PBS", "conditions": "24 h, pH 7.4", "measurement": "kinetic solubility", "result": "> 250 µM"}
{"Structure (SMILES)": "N#Cc1ccc(C[C@H](Nc2nnc(-c3ccc(Br)cc3)o2)C(=O)N2CCc3ccccc32)cc1", "test system": "aqueous buffer", "conditions": "2 h, pH 7.4, 37 °C", "measurement": "kinetic solubility", "result": "1.8 µM"}
{"Structure (SMILES)": "CCN(CC)CCNC(=O)c1cc(S(C)(=O)=O)ccc1OC", "test system": "PBS", "conditions": "2 h, pH 7.4, 25 °C", "measurement": "kinetic solubility", "result": "394 µM"}
